Assay outcomes (PubChem BioAssay)
Most compounds without a hit are left out; they make up all but 3.5% or so of the library.
MrgX1 antagonist: blocks BAM8-22 activation of human MrgX1 receptor; Q96LB2; MRGX1-HEK293 calcium flux, Fluo-4, BAM8-22 antagonism; hits give low values; B-score at 10 µM; 310,000 tested, 1.3% active; AID 588676;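 active means calcium-response B-score plate-corrected more than 3 library SD below zero, starting fluorescence within 5 deviations, no agonist response on first addition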;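 further: peak minus trough fluorescence over baseline after final BAM8-22 challenge near maximal dose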
Target sequence (Q96LB2 whole entry, looked up): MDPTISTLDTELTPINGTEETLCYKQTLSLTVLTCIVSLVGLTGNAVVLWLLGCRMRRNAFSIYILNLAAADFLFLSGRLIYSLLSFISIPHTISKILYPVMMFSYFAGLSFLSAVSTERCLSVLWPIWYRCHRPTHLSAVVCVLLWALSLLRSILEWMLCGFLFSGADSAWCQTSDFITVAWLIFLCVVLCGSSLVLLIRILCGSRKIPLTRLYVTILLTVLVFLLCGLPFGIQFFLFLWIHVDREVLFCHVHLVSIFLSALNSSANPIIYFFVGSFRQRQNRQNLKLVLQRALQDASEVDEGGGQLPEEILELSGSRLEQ
MrgX1 agonist: human MrgX1 receptor agonism, primary screen; Q96LB2; MrgX1-HEK293 cells, Fluo-4 calcium fluorescence, agonist mode; hits give high values; B-score at 10 µM; 310,000 tested, 0.44% active;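 active means calcium response B-score plate-corrected fluorescence ratio at least 3 library SD, with starting fluorescence B-score inside 5 SD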
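Material: HEK293 cells stably expressing human MrgX1 receptor | Quantity: 15,000 cells per well | Times: Cells plated overnight, dye loaded 0.5 h 37 °C, 0.5 h room temperature | Measured by: Kinetic Fluo-4 NW fluorescence of intracellular calcium | Control set: Positive and negative controls per plate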
RGS4 pot: potentiators or activators of RGS4. HEK293 M3R/inducible RGS4, carbachol calcium flux Fluo4; hits give low values. B-score at 10 µM. 310,000 tested, 0.92% active. AID 463111;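 active means B-score of the integrated calcium signal more than 4 SD below the library mean, with starting fluorescence not abnormally high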;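 further: negative B-score means reduced calcium response which marks RGS4 activation or potentiation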
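test system = HEK293 cells with stable M3R and inducible RGS4 | schedule = recording 10 s baseline at 1 Hz, 100 s post-agonist | technique = Fluo4-AM (2 µM) calcium-flux fluorescence, kinetic read | measure = Agonist-evoked peak-minus-minimum fluorescence over baseline, integrated ratio, B score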
MrgX1 PAM: human MrgX1 positive allosteric modulation, primary screen | AID 588675 | Q96LB2 | MrgX1-HEK293, Fluo-4 calcium flux, FDSS; hits give high values | 310,000 tested, 0.63% active | B-score at 10 µM;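 active means plate-corrected calcium response at least 3 library SD above typical, normal starting fluorescence, not activating the receptor alone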;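 further: compound read alongside a low EC10 to EC30 dose of BAM8-22 agonist; peak minus trough fluorescence over baseline measured at the second addition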
RGS4 block: inhibitors of human RGS4; 310,000 tested, 0.45% active; HEK293 M3R/RGS4 inducible, Fluo-4 calcium flux; hits give high values; triggered by carbachol at its EC20; B-score at 10 µM; P49798; AID 463165;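 active means B-score, a plate-corrected calcium signal, over three deviations above library mean, with baseline fluorescence within five deviations of library mean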;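 further: RGS4 expression induced by doxycycline in cells with stable M3 receptor; B-score is computed from the integrated fluorescence ratio over baseline after carbachol; higher B-score means a larger calcium signal and so more RGS4 inhibition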
Target sequence (P49798 whole entry, looked up): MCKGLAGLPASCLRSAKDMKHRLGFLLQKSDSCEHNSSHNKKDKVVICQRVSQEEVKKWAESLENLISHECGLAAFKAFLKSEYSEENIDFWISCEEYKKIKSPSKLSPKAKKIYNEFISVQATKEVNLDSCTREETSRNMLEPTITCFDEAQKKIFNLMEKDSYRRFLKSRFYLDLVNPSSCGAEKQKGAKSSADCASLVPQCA
MrgX1 ant reconf: confirmation of human MrgX1 receptor antagonists | MrgX1-HEK293, BAM8-22 calcium flux, Fluo-4; hits give low values | remaining BAM8-22 calcium response % of control (hits give low values), % at 10 µM | 2,300 tested, 19% active | AID 602420 | shares compounds with MrgX1 antagonist;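 active means remaining agonist calcium response no higher than 100% minus 3 SD of agonist-only control wells, with starting fluorescence near control levels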;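 further: agonist BAM8-22 given at a near maximal EC90 to ECmax level; peak minus minimum fluorescence divided by baseline after agonist addition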
HEK293 Ca flux: counter-screen for MrgX1 antagonists: effect in parental HEK293 cells; 4,000 tested, 2% active; shares compounds with MrgX1 antagonist; Fluo-4 calcium fluorescence, FDSS; AID 624111; fluorescence ratio F(max-min)/F0 at 10 µM;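 active means duplicate-averaged calcium fluorescence ratio at least three times the standard deviation of buffer wells, a nonspecific response in parental cells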
HEK293 Ca counter: activity in parental HEK293 cells without MrgX1; fluorescence ratio F(max-min)/F0 at 10 µM; shares compounds with MrgX1 antagonist; 4,000 tested, 0.4% active; AID 624114; parental HEK293 calcium flux, Fluo-4 fluorescence ratio; hits give high values;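 active means calcium fluorescence ratio, averaged over duplicates, at least 3 SD of the buffer-well ratio, meaning a nonspecific response in receptor-free cells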;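 further: untransfected parental HEK293 lacking MrgX1 used as counterscreen for MrgX1 allosteric activators; fluorescence change taken during the second addition on a kinetic imager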
HEK293 Ca cntr2: activity in parental HEK293 cells lacking MrgX1 receptor | 4,000 tested, 8.7% active | fluorescence ratio F(max-min)/F0 at 10 µM | Fluo-4 calcium fluorescence (FDSS); hits give high values | shares compounds with MrgX1 antagonist | AID 624115;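 active means calcium fluorescence ratio at least three times the spread of buffer wells, meaning a non-specific response in parental cells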
Active calls of the source: *.

How did CC(=O)Nc1ccc(S(=O)(=O)NC(CSc2ccc(C(=O)O)cc2[N+](=O)[O-])C(=O)O)cc1 (centres undefined) do in these assays?
MrgX1 antagonist: inactive; MrgX1 agonist: inactive; RGS4 pot: inactive; MrgX1 PAM: inactive; RGS4 block: inactive

Results for Clc1ccc(CN2CCN(c3ccccc3)CC2)cn1 ?
MrgX1 antagonist: inactive; MrgX1 agonist: inactive; RGS4 pot: inactive; MrgX1 PAM: inactive; RGS4 block: inactive

What do the screens show for `CC1(C)Cc2c(cnn2-c2cccc(F)c2)C(NC(=O)c2ccc[n+]([O-])c2)C1` (centres undefined)?
MrgX1 antagonist: inactive; MrgX1 agonist: inactive; RGS4 pot: inactive; MrgX1 PAM: inactive; RGS4 block: inactive

How did CC(C)C(=O)Nc1cc(C(F)(F)F)ccc1N1CCOCC1 do in these assays?
MrgX1 antagonist: -5*; MrgX1 agonist: inactive; RGS4 pot: inactive; MrgX1 PAM: inactive; RGS4 block: inactive; MrgX1 ant reconf: 76%*; HEK293 Ca flux: inactive; HEK293 Ca counter: inactive; HEK293 Ca cntr2: inactive

How did Cc1cc([N+](=O)[O-])ccc1NC(=O)Nc1ccc(F)cc1F do in these assays?
MrgX1 antagonist: inactive; MrgX1 agonist: inactive; RGS4 pot: inactive; MrgX1 PAM: inactive; RGS4 block: inactive

What do the screens show for `CC(=O)Oc1c(-c2ccc(Br)o2)oc2ccccc2c1=O`?
MrgX1 antagonist: -5.5*; MrgX1 agonist: inactive; RGS4 pot: inactive; MrgX1 PAM: inactive; RGS4 block: inactive; MrgX1 ant reconf: inactive; HEK293 Ca flux: inactive; HEK293 Ca counter: inactive; HEK293 Ca cntr2: inactive

What do the screens show for `CC1Cc2ccccc2N1C(=O)CSc1nnc(Cn2nnc3ccccc32)n1C` (centres undefined)?
MrgX1 antagonist: -6.9*; MrgX1 agonist: inactive; RGS4 pot: inactive; MrgX1 PAM: inactive; RGS4 block: inactive; MrgX1 ant reconf: inactive; HEK293 Ca flux: inactive; HEK293 Ca counter: inactive; HEK293 Ca cntr2: inactive

How did CCN1CNC(=S)N(c2cc(C)ccc2C)C1 do in these assays?
MrgX1 antagonist: -5.8*; MrgX1 agonist: inactive; RGS4 pot: inactive; MrgX1 PAM: inactive; RGS4 block: inactive; MrgX1 ant reconf: inactive; HEK293 Ca flux: inactive; HEK293 Ca counter: inactive; HEK293 Ca cntr2: inactive

What do the screens show for `O=C(Nc1ccc(S(=O)(=O)Nc2ncccn2)cc1)C1=NN(c2ccccc2)C(=O)CC1`?
MrgX1 antagonist: inactive; MrgX1 agonist: inactive; RGS4 pot: inactive; MrgX1 PAM: inactive; RGS4 block: inactive

What do the screens show for `CNc1c(-n2cc(C(=O)OC)c(C(=O)OC)c2C(=O)OC)c(=O)n(C)c(=O)n1C`?
MrgX1 antagonist: inactive; MrgX1 agonist: inactive; RGS4 pot: inactive; MrgX1 PAM: inactive; RGS4 block: inactive

How did CC(=O)c1ccc(NC(=O)C(C)NCc2ccccc2Cl)cc1 (centres undefined) do in these assays?
MrgX1 antagonist: -6.2*; MrgX1 agonist: inactive; RGS4 pot: inactive; MrgX1 PAM: inactive; RGS4 block: inactive; MrgX1 ant reconf: inactive; HEK293 Ca flux: inactive; HEK293 Ca counter: inactive; HEK293 Ca cntr2: inactive

Results for Cc1nc2sc3c(c2c(=O)o1)CC(C)(C)OC3 ?
MrgX1 antagonist: -6.1*; MrgX1 agonist: inactive; RGS4 pot: inactive; MrgX1 PAM: inactive; RGS4 block: inactive; MrgX1 ant reconf: inactive; HEK293 Ca flux: inactive; HEK293 Ca counter: inactive; HEK293 Ca cntr2: inactive

How did Cc1nc2cc(-c3cccs3)[nH]n2c(=O)c1C do in these assays?
MrgX1 antagonist: -5.2*; MrgX1 agonist: inactive; RGS4 pot: inactive; MrgX1 PAM: inactive; RGS4 block: inactive; MrgX1 ant reconf: inactive; HEK293 Ca flux: inactive; HEK293 Ca counter: inactive; HEK293 Ca cntr2: inactive

How did CC(=O)c1cccc(NC(=O)Nc2ccc3c(c2)N(C)C(=O)CS3)c1 do in these assays?
MrgX1 antagonist: -9*; MrgX1 agonist: inactive; RGS4 pot: inactive; MrgX1 PAM: inactive; RGS4 block: inactive; MrgX1 ant reconf: 3.0%*; HEK293 Ca flux: inactive; HEK293 Ca counter: inactive; HEK293 Ca cntr2: inactive

How did Cc1nc(C)n(CCNC(=O)c2ccco2)n1 do in these assays?
MrgX1 antagonist: inactive; MrgX1 agonist: inactive; RGS4 pot: inactive; MrgX1 PAM: inactive; RGS4 block: inactive

How did C/C=C\C(=O)Nc1cccc(C2=NOC3(C2)C[C@H](C(N)=O)N(C(=O)[C@H]2CCC(=O)N2)C3)c1 (some centres undefined) do in these assays?
MrgX1 antagonist: inactive; MrgX1 agonist: inactive; RGS4 pot: inactive; MrgX1 PAM: inactive; RGS4 block: inactive

How did COc1ccc(C(=O)N[C@H](C(=O)OCC(=O)NC(=O)c2cccn2C)C(C)C)cc1 do in these assays?
MrgX1 antagonist: -4.8*; MrgX1 agonist: inactive; RGS4 pot: inactive; MrgX1 PAM: inactive; RGS4 block: inactive; MrgX1 ant reconf: inactive; HEK293 Ca flux: inactive; HEK293 Ca counter: inactive; HEK293 Ca cntr2: inactive

How did COCCn1nnnc1C(c1ccc(C(F)(F)F)cc1)N1CCOCC1 (centres undefined) do in these assays?
MrgX1 antagonist: -5.6*; MrgX1 agonist: inactive; RGS4 pot: inactive; MrgX1 PAM: inactive; RGS4 block: inactive; MrgX1 ant reconf: inactive; HEK293 Ca flux: inactive; HEK293 Ca counter: inactive; HEK293 Ca cntr2: inactive

Results for O=C(Nc1cccnc1)C1CCN(S(=O)(=O)c2ccc(Cl)cc2)CC1 ?
MrgX1 antagonist: -7.9*; MrgX1 agonist: inactive; RGS4 pot: inactive; MrgX1 PAM: inactive; RGS4 block: inactive; MrgX1 ant reconf: inactive; HEK293 Ca flux: inactive; HEK293 Ca counter: inactive; HEK293 Ca cntr2: inactive

What do the screens show for `O=C(O)c1ccc2c(=O)n3c(nc2c1)/C(=C/c1cccc(O)c1)CC3`?
MrgX1 antagonist: inactive; MrgX1 agonist: inactive; RGS4 pot: inactive; MrgX1 PAM: inactive; RGS4 block: inactive

Results for CCc1nnc(NC(=O)CSc2nc3ccc(OC)cc3[nH]2)s1 ?
MrgX1 antagonist: inactive; MrgX1 agonist: inactive; RGS4 pot: inactive; MrgX1 PAM: inactive; RGS4 block: inactive

Results for CC(/C=C1\SC(=Nc2cccnc2)NC1=O)=C\c1ccccc1 ?
MrgX1 antagonist: inactive; MrgX1 agonist: inactive; RGS4 pot: inactive; MrgX1 PAM: inactive; RGS4 block: inactive

What do the screens show for `CS(=O)(=O)c1ccc(C(=O)OCC(=O)N2CCCc3ccccc32)cc1`?
MrgX1 antagonist: -7.3*; MrgX1 agonist: inactive; RGS4 pot: inactive; MrgX1 PAM: inactive; RGS4 block: inactive; MrgX1 ant reconf: 85%*; HEK293 Ca flux: inactive; HEK293 Ca counter: inactive; HEK293 Ca cntr2: inactive
